# Test results from ChEMBL document CHEMBL5537199, “Discovery and SAR Study of Boronic Acid-Based Selective PDE3B Inhibitors from a Novel DNA-Encoded Library” (J Med Chem, 2024).
# The source made the active and inactive calls. No cut-off for these calls is given here.
# Key:
# [1] = target: T1, cGMP-inhibited 3',5'-cyclic phosphodiesterase 3B (Homo sapiens, UniProt Q13370); assay: Inhibition of PDE3B (unknown origin) expression in adipocytes assessed as reduction in lipid hydrolysis at 10 uM; type: cell-based
# Target sequence in this assay (Q13370 whole entry, looked up, the tested form may be a part): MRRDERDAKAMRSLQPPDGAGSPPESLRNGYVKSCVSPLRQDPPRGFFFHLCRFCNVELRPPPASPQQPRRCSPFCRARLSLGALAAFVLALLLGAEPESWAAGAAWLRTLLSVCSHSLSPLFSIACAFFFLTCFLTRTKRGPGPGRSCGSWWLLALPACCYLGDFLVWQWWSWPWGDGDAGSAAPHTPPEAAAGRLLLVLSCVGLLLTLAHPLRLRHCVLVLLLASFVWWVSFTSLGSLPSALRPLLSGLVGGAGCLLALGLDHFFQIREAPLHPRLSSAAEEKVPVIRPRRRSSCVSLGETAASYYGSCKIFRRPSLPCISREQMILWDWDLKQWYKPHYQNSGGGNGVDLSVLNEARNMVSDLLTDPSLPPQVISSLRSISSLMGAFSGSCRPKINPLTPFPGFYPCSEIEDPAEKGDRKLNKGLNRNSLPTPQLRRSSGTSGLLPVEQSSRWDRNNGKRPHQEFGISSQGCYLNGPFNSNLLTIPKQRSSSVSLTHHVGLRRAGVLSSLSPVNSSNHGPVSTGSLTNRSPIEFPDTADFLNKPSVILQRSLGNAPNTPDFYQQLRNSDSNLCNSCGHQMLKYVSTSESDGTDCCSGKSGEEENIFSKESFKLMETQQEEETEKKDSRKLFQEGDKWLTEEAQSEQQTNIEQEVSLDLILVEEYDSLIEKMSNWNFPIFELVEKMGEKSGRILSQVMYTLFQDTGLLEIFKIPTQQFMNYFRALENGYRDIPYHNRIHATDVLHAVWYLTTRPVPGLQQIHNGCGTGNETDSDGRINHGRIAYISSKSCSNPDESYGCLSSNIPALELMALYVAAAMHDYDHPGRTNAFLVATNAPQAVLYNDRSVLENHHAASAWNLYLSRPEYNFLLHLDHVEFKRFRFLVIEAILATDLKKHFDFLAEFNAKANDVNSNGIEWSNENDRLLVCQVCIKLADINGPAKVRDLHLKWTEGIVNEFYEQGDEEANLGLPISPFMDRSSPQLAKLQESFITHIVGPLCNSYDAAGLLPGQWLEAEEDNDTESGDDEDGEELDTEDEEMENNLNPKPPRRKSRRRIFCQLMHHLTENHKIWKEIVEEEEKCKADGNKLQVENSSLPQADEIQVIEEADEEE
# [2] = target: T1, cGMP-inhibited 3',5'-cyclic phosphodiesterase 3B; assay: Inhibition of full-length PDE3B (M1 to E1112 residues) (unknown origin) using FAM-cAMP as substrate incubated for 120 mins by TR-FRET IMAP assay
# In short: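 Buffer 50 mM Tris-HCl pH 7.5, 8.3 mM MgCl2, 1.7 mM EGTA, 0.05% BSA. Compounds run as a concentration curve with a top final concentration of 100 μM. DMSO and 10 μM trequinsin served as controls. Terbium TR-FRET ratio read at 520:490 nm.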
# Target sequence in this assay (Q13370 whole entry, the tested form may be a part): as the sequence (Q13370 whole entry, looked up, the tested form may be a part) above
# [3] = Selectivity ratio of inhibition for PDE3A (M1 to Q1141 residues) (unknown origin) by RF-MS assay to inhibition for PDE3B (M1 to E1112 residues) (unknown origin) by RF-MS assay
# [4] = Selectivity ratio of inhibition for PDE3A (M1 to Q1141 residues) (unknown origin) by IMAP assay to inhibition for PDE3B (M1 to E1112 residues) (unknown origin) by IMAP assay
# [5] = target: cGMP-inhibited 3',5'-cyclic phosphodiesterase 3A (Homo sapiens, UniProt Q14432); assay: Inhibition of PDE3A (M1 to Q1141 residues) (unknown origin) using FAM-cAMP as substrate incubated for 45 mins by TR-FRET IMAP assay
# Sequence of cGMP-inhibited 3',5'-cyclic phosphodiesterase 3A (Q14432 whole entry, the tested form may be a part): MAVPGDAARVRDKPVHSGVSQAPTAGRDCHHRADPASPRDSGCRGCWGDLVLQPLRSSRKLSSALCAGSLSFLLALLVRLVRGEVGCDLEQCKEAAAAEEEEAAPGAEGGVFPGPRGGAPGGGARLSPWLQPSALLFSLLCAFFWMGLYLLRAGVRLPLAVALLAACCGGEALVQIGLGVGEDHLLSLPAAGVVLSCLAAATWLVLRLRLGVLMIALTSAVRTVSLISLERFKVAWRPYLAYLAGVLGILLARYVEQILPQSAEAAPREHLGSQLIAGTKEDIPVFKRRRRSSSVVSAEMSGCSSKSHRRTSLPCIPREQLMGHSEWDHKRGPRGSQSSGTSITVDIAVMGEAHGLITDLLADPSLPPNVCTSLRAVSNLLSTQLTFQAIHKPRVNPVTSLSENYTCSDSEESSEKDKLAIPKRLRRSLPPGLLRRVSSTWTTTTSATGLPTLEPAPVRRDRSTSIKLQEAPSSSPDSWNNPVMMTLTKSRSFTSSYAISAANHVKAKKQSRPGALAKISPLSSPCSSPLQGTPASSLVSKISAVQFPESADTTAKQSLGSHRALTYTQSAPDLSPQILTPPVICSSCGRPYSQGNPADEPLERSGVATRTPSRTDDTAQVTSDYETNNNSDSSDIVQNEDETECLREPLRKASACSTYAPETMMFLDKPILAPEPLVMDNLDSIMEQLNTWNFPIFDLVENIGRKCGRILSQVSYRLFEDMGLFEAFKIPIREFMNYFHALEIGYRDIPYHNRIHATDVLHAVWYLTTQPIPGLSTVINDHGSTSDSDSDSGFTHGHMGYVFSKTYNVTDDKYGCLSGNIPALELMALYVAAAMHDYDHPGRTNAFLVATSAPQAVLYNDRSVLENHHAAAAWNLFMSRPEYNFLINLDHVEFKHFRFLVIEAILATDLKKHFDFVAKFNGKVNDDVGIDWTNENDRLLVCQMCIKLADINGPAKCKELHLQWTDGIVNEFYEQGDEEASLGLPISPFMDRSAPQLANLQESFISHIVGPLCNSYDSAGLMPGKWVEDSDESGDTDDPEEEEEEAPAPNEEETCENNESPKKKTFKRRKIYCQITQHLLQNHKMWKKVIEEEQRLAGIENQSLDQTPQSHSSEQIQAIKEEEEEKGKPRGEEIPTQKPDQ
# In short: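 Full-length PDE3A at 1.6 nM with 50 nM FAM-cAMP, 45 min reaction. Buffer 50 mM Tris-HCl pH 7.5, 8.3 mM MgCl2, 1.7 mM EGTA, 0.05% BSA. Compounds run as a concentration curve with a top final concentration of 100 μM. DMSO and 10 μM trequinsin served as controls. TR-FRET read at Ex 337 nm, Em 520/490 nm.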
Structure (SMILES),inhibition [1],IC50 [2],Selectivity ratio [3],Selectivity ratio [4],IC50 [5]
CC1CC(=O)NN=C1c1ccc(NC2=C(Cc3cccc(-c4ccccc4)c3)C(=O)CCC2)cc1 (stereo not given),Active,,,,
CNC(=O)[C@@H](NC(=O)c1cc(NC(=O)c2cc(C)c3ccccc3n2)cc(B(O)O)c1)C1CCCCC1,Active,0.00794 µM,1.1,0.7,0.00501 µM
COCC(C)NC(=O)c1cc(NC(=O)c2cc(OC)c3ccc(OC)cc3n2)cc(B(O)O)c1 (stereo not given),Active,0.316 µM,46,> 300,> 100 µM
CNC(=O)[C@@H](NC(=O)c1cc(NC(=O)c2cc(OC)c3cc(OC)ccc3n2)cc(B(O)O)c1)C1CCCCC1,,1 µM,0.9,0.8,0.794 µM
